Measurements published in ChEMBL document CHEMBL4354843, “Structure-Based Design of a Potent and Selective Covalent Inhibitor for SRC Kinase That Targets a P-Loop Cysteine” (J Med Chem, 2020).
The source made the active and inactive calls. No cut-off for these calls is given here.

How the values were obtained:
[1] = molecular target: Serine/threonine-protein kinase 17B (Homo sapiens) (UniProt O94768); test: Binding affinity to wild-type human full length DRAK2 (M1 to C372 residues) expressed in bacterial expression system assessed as residual binding level at 1 uM by Kinomescan method relative to control
How it was run: (§1)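 Active-site-directed KinomeScan competition binding panel covering 468 kinases, compound tested at 1 μM. Each readout is the kinase signal remaining with compound, expressed as a percentage of the DMSO control. […]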

[2] = molecular target: RAC-alpha serine/threonine-protein kinase (Homo sapiens) (UniProt P31749); test: Binding affinity to wild-type human partial length AKT1 expressed in bacterial expression system assessed as residual binding level at 1 uM by Kinomescan method relative to control
[3] = molecular target: Casein kinase I isoform alpha (Homo sapiens) (UniProt P48729); test: Binding affinity to wild-type human partial length CSNK1A1 (M1 to L450 residues) expressed in mammalian expression system assessed as residual binding level at 1 uM by Kinomescan method relative to control
How it was run: (§2)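 Active-site-directed competition binding panel of 468 kinases (KinomeScan), compound at 1 μM. The read-out is kinase remaining bound, given as a percentage of the DMSO control. […]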

[4] = molecular target: Bone morphogenetic protein receptor type-1A (Homo sapiens) (UniProt P36894); test: Binding affinity to wild-type human partial length BMPR1A (Q214 to I532 residues) expressed in bacterial expression system assessed as residual binding level at 1 uM by Kinomescan method relative to control
[5] = molecular target: Rho-associated protein kinase 2 (Homo sapiens) (UniProt O75116); test: Binding affinity to wild-type human partial length ROCK2 (M1 to T431 residues) expressed in mammalian expression system assessed as residual binding level at 1 uM by Kinomescan method relative to control
[6] = test system: Mus musculus; test: In vivo inhibition of SRC in C57B6 mouse assessed as reduction in phosphorylation of SRC Y416 at 5 mg/kg, ip measured after 2 to 4 hrs by Western blot analysis; format: functional, organism-based
How it was run: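 Adult C57B6 mice, n = 2 per condition, dosed intraperitoneally 5 mg/kg three times every 12 h; vehicle 5% DMSO/95% D5W. Spleens taken 2 or 4 h after the final dose and lysed in M-PER with protease/phosphatase inhibitors. Lysates blotted for phospho-SRC Y416, total SRC and β-actin.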

[7] = molecular target: Microtubule-associated serine/threonine-protein kinase 1 (Homo sapiens) (UniProt Q9Y2H9); test: Binding affinity to wild-type human partial length MAST1 (S346 to V730 residues) expressed in mammalian expression system assessed as residual binding level at 1 uM by Kinomescan method relative to control; how it was run: as §2
Chain of Microtubule-associated serine/threonine-protein kinase 1 (Homo sapiens) (Q9Y2H9 whole entry, looked up, the tested form may be a part): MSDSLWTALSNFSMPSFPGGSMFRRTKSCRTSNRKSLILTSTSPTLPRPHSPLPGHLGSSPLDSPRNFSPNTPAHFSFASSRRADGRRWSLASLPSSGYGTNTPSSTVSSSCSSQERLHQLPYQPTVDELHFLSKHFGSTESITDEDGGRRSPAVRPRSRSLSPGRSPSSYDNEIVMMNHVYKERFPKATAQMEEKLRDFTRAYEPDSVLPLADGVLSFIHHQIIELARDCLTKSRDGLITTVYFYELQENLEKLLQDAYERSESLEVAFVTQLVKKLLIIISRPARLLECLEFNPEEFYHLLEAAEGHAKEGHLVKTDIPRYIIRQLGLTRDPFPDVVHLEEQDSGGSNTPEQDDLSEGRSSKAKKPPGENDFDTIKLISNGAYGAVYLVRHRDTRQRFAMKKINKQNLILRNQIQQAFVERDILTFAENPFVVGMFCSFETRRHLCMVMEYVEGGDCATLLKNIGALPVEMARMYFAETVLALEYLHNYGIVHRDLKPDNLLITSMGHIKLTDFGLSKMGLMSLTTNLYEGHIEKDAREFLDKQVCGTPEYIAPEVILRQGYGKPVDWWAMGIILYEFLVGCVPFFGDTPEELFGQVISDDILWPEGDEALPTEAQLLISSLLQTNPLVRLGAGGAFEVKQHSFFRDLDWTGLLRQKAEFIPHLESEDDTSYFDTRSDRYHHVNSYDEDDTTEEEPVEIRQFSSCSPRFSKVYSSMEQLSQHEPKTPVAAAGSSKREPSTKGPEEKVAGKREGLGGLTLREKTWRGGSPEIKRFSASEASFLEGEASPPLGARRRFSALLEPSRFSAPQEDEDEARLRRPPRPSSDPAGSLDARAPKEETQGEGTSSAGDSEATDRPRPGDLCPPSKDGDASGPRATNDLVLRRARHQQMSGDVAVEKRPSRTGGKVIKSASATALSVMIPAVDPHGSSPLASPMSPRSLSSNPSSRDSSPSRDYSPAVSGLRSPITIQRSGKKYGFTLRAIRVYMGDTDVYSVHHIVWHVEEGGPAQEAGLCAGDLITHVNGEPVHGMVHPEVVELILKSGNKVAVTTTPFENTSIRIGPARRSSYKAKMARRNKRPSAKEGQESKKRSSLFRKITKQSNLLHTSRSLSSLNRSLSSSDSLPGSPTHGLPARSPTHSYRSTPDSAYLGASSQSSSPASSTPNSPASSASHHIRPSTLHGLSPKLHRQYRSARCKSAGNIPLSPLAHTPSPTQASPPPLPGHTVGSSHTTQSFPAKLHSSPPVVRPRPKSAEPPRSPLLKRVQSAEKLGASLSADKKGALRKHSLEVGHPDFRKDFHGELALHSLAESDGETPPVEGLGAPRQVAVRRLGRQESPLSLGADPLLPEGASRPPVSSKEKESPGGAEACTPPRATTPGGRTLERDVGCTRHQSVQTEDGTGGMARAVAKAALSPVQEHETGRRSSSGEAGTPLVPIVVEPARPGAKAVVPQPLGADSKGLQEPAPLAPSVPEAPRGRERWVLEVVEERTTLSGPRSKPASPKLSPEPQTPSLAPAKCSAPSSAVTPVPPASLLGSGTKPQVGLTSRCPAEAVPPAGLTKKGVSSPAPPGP

[8] = molecular target: Calcium/calmodulin-dependent protein kinase kinase 1 (Homo sapiens) (UniProt Q8N5S9); test: Binding affinity to wild-type human partial length CAMKK1 (R65 to E414 residues) expressed in bacterial expression system assessed as residual binding level at 1 uM by Kinomescan method relative to control
[9] = molecular target: Phosphatidylinositol 4-phosphate 5-kinase type-1 gamma (Homo sapiens) (UniProt O60331); test: Binding affinity to wild-type human partial length PIP5K1C (M1 to T668 residues) expressed in mammalian expression system assessed as residual binding level at 1 uM by Kinomescan method relative to control
[10] = molecular target: Calcium/calmodulin-dependent protein kinase kinase 2 (Homo sapiens) (UniProt Q96RR4); test: Binding affinity to wild-type human partial length CAMKK2 (D65 to V471 residues) expressed in bacterial expression system assessed as residual binding level at 1 uM by Kinomescan method relative to control
[11] = test system: Phosphatidylinositol 4,5-bisphosphate 3-kinase catalytic subunit alpha isoform (Homo sapiens), P42336 [I800L]; test: Binding affinity to human partial length PIK3CA I800L mutant (R108 to N1068 residues) expressed in mammalian expression system assessed as residual binding level at 1 uM by Kinomescan method relative to control
How it was run: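 KinomeScan active site-directed competition binding panel (468 kinases), compound tested at 1 μM. Result expressed as remaining kinase signal versus DMSO control (percent of control).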

[12] = molecular target: Receptor-interacting serine/threonine-protein kinase 1 (Homo sapiens) (UniProt Q13546); test: Binding affinity to wild-type human partial length RIPK1 (M1 to K305 residues) expressed in bacterial expression system assessed as residual binding level at 1 uM by Kinomescan method relative to control
[13] = molecular target: Serine/threonine-protein kinase tousled-like 2 (Homo sapiens) (UniProt Q86UE8); test: Binding affinity to wild-type human partial length TLK2 (E424 to N749 residues) expressed in bacterial expression system assessed as residual binding level at 1 uM by Kinomescan method relative to control
[14] = molecular target: Serine/threonine-protein kinase PknB (Mycobacterium tuberculosis) (UniProt P9WI81); test: Binding affinity to wild-type Mycobacterium tuberculosis partial length PKNB (M1 to G279 residues) expressed in mammalian expression system assessed as residual binding level at 1 uM by Kinomescan method relative to control; how it was run: as §1
[15] = molecular target: Casein kinase II subunit alpha (Homo sapiens) (UniProt P68400); test: Binding affinity to wild-type human full length CSNK2A1 (M1 to Q391 residues) expressed in mammalian expression system assessed as residual binding level at 1 uM by Kinomescan method relative to control
How it was run: (§3)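 KinomeScan, an active site-directed competition binding panel of 468 kinases. The test compound was at 1 μM. The readout is remaining kinase binding as a percentage of the DMSO control. Scores above 35% were treated as weak binding and not listed.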

[16] = molecular target: NUAK family SNF1-like kinase 2 (Homo sapiens) (UniProt Q9H093); test: Binding affinity to wild-type human partial length SNARK (P22 to A333 residues) expressed in mammalian expression system assessed as residual binding level at 1 uM by Kinomescan method relative to control
[17] = molecular target: Leucine-rich repeat serine/threonine-protein kinase 2 (Homo sapiens) (UniProt Q5S007); test: Binding affinity to wild-type human partial length LRRK2 (H970 to E2527 residues) expressed in mammalian expression system assessed as residual binding level at 1 uM by Kinomescan method relative to control
Chain of Leucine-rich repeat serine/threonine-protein kinase 2 (Homo sapiens) (Q5S007 whole entry, the tested form may be a part): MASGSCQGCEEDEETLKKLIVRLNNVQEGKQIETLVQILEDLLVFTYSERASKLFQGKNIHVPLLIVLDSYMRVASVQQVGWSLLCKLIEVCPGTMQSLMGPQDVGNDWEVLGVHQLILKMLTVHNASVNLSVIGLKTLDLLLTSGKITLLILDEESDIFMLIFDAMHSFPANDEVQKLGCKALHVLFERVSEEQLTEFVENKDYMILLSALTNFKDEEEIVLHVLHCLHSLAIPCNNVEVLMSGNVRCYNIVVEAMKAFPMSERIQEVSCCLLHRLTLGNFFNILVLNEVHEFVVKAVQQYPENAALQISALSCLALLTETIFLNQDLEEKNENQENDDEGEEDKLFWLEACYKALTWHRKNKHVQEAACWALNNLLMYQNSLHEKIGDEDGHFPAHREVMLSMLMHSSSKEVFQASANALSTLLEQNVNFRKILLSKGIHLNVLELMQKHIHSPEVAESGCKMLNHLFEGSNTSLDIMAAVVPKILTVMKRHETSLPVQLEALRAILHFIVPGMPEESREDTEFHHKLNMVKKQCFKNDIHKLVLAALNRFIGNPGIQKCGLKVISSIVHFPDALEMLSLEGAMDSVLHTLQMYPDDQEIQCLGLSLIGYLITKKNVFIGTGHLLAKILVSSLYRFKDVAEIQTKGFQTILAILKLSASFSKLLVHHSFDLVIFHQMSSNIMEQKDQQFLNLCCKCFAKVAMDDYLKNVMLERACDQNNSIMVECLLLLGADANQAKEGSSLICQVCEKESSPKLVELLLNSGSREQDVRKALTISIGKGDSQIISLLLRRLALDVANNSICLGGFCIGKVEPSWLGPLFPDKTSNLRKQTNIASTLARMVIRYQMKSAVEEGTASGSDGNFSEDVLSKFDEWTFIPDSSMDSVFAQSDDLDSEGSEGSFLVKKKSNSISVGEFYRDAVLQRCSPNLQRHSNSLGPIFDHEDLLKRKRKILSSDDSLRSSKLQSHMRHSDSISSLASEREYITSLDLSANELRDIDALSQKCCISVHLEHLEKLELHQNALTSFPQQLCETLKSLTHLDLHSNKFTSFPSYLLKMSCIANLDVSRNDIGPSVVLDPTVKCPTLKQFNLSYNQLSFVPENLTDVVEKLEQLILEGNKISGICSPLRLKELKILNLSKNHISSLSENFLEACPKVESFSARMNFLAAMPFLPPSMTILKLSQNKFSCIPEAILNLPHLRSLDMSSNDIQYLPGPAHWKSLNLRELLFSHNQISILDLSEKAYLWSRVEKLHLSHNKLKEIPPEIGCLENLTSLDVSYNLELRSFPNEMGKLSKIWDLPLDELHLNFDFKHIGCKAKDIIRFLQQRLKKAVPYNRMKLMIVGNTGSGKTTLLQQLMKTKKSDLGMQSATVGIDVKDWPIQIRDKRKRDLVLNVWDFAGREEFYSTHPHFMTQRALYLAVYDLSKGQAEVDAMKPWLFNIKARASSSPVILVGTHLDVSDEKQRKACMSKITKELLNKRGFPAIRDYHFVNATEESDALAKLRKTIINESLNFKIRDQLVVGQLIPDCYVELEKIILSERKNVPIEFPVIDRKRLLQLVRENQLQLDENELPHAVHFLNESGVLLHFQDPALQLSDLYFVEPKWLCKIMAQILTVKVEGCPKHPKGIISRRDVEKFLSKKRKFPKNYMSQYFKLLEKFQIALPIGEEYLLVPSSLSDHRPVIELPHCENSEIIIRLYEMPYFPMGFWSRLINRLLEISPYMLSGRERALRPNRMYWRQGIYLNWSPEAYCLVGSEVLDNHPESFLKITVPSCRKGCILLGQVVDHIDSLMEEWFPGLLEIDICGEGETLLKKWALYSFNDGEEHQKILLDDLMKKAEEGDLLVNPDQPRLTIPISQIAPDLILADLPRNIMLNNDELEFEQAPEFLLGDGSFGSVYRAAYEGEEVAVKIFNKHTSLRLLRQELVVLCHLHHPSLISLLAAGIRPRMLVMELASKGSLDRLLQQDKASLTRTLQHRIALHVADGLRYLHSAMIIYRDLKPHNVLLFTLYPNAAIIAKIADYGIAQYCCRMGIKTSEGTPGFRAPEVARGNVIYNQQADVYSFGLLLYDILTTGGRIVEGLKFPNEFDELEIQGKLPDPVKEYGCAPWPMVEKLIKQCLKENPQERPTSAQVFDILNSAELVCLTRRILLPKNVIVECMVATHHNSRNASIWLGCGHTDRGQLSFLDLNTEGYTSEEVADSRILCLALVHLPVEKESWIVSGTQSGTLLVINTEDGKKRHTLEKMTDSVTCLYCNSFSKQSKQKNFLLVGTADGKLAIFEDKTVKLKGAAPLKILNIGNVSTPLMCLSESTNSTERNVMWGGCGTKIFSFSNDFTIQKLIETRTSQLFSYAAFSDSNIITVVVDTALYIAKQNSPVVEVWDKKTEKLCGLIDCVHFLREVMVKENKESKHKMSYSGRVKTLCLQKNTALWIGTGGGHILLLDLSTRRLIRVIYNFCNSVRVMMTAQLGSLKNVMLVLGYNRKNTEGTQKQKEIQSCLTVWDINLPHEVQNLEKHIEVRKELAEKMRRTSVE

[18] = molecular target: Serine/threonine-protein kinase Nek4 (Homo sapiens) (UniProt P51957); test: Binding affinity to wild-type human full length NEK4 (M1 to F841 residues) expressed in mammalian expression system assessed as residual binding level at 1 uM by Kinomescan method relative to control; how it was run: as §3
Chain of Serine/threonine-protein kinase Nek4 (Homo sapiens) (P51957 whole entry, looked up, the tested form may be a part): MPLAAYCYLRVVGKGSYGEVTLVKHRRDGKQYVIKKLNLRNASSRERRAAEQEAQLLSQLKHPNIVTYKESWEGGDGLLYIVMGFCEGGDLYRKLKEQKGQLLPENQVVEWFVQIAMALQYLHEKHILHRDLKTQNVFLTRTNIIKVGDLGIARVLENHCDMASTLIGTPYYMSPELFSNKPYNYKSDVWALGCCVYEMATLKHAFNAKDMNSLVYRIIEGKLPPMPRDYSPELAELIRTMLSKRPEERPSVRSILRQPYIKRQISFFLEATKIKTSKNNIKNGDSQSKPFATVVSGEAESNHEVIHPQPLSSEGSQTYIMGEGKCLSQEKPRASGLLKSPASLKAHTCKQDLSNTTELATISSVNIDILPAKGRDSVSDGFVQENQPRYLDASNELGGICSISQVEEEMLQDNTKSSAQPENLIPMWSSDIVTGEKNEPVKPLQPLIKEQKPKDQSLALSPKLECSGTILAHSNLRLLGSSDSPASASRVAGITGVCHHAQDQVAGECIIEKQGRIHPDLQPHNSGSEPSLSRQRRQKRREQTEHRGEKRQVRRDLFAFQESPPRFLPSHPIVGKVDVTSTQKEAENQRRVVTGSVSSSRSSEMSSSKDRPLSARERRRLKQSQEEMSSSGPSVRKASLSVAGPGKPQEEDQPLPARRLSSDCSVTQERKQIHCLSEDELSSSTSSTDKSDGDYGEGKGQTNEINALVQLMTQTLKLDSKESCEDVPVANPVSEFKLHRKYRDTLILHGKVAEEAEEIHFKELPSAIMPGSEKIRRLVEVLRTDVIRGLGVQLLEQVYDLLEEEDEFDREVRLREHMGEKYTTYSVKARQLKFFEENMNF

[19] = molecular target: Cytoplasmic tyrosine-protein kinase BMX (Homo sapiens) (UniProt P51813); test: Binding affinity to wild-type human full length BMX (M1 to H675 residues) expressed in bacterial expression system assessed as residual binding level at 1 uM by Kinomescan method relative to control; how it was run: as §3
[20] = molecular target: STE20/SPS1-related proline-alanine-rich protein kinase (Homo sapiens) (UniProt Q9UEW8); test: Binding affinity to wild-type human partial length STK39 (P43 to I357 residues) expressed in mammalian expression system assessed as residual binding level at 1 uM by Kinomescan method relative to control
[21] = molecular target: Tyrosine-protein kinase ABL2 (Homo sapiens) (UniProt P42684); test: Binding affinity to wild-type human ABL2 (A248 to G542 residues) expressed in bacterial expression system assessed as residual binding level at 1 uM by Kinomescan method relative to control; how it was run: as §3

**Q.** What does the source list for `C=CC(=O)Nc1ccccc1Nc1nc(Nc2ccc(N3CCN(C)CC3)cc2)ncc1C(=O)Nc1c(C)cccc1Cl`?
**A.** Activity [1]: 100%; Activity [2]: 89%; Activity [3]: 86%; Activity [4]: 100%; Activity [5]: 100%; inhibition [6]: Active; Activity [7]: 82%; Activity [8]: 100%; Activity [9]: 100%; Activity [10]: 100%; Activity [11]: 86%; Activity [12]: 100%; Activity [13]: 100%; Activity [14]: 100%; Activity [15]: 68%; Activity [16]: 100%; Activity [17]: 100%; Activity [18]: 94%; Activity [19]: 48%; Activity [20]: 65%; Activity [21]: 0.35%
